Data as given in ChEMBL document CHEMBL3856201, “5,10b-Ethanophenanthridine amaryllidaceae alkaloids inspire the discovery of novel bicyclic ring systems with activity against drug resistant cancer cells” (2016).
Calls of active or inactive are those of the source. The rule behind the calls is not given here.

Tests used:
[1] = Antiproliferative activity against human MCF7 cells after 48 hrs by MTT assay; format: functional; details: MCF7, 48 h
In short: (§1)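 HeLa cells were cultured in DMEM + 10% FBS and MCF-7 cells in RPMI + 10% FBS, both at 37 °C under 5% CO2. Compounds were diluted from DMSO stocks and applied for 48 h. Viability was read by MTT relative to DMSO control. The value is the concentration reducing viability by 50%, ±SD from two independent experiments of 4 replicates each.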

[2] = Antiproliferative activity against human HeLa cells after 48 hrs by MTT assay; format: functional; in short: as §1
[3] = Antiproliferative activity against drug-resistant human A549 cells up to 100 uM after 48 to 96 hrs by MTT assay relative to control; format: functional
In short: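 A549 cultures in RPMI with 10% heat-inactivated FBS were treated across a concentration range up to 100 µM, with phenyl arsine oxide as the nondiscriminate cytotoxic reference. Growth curves were read by MTT assay. Two independent experiments, each in 4 replicates.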

[4] = Antiproliferative activity against patient-derived paclitaxel-sensitive NCI-H1993 cells after 48 to 96 hrs by MTT assay; format: functional; details: Homo sapiens
[5] = Antiproliferative activity against human MES-SA/Dx5 cells after 48 to 96 hrs by MTT assay; format: functional
In short: (§2)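 Parent MES-SA and MES-SA/Dx5 uterine sarcoma cells were grown in RPMI-1640 with 10% FBS. The Dx5 line was kept in 500 nM doxorubicin after stepwise selection from 100 nM in twofold steps, about 2 passages per step. MTT assay used 0.001–100 µM compound for 48–96 h, with 0.1% DMSO and 1 µM phenyl arsine oxide controls. The ratio is the Dx5 GI50 divided by the parent GI50.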

MES-SA = assay: Selectivity ratio of GI50 for human MES-SA/Dx5 cells to GI50 for human MES-SA cells; format: functional; in short: as §2
[6] = Antiproliferative activity against patient-derived paclitaxel-resistant NCI-H2073 cells after 48 to 96 hrs by MTT assay; format: functional; details: Homo sapiens
[7] = Antiproliferative activity against human MES-SA cells after 48 to 96 hrs by MTT assay; format: functional; in short: as §2
[8] = Antiproliferative activity against drug-resistant human U87 cells after 48 to 96 hrs by MTT assay; format: functional, U-87MG ATCC; details: U-87 MG
In short: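 U87 cells grown in DMEM with glutamine, gentamicin and penicillin-streptomycin (37 °C, 95% humidity, 5% CO2) were seeded and then treated with 0.001–100 µM compound for 48–96 h. Readout was MTT. Controls were 0.1% DMSO and 1 µM phenyl arsine oxide. The value is the average concentration reducing viability 50%.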

[9] = Antiproliferative activity against drug-resistant human T98G cells after 48 to 96 hrs by MTT assay; format: functional
In short: (§3)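 MTT read-out. T98G and Hs683 cells were grown in DMEM with 10% FBS, glutamine, gentamicin and penicillin-streptomycin at 37 °C and 5% CO2. Compounds came from 100 or 50 mM DMSO stocks and were tested at 0.001–100 µM for 48–96 h. Controls were 0.1% DMSO (negative) and 1 µM phenyl arsine oxide (positive). The value is the mean concentration giving 50% viability loss; replicate number varied.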

[10] = Antiproliferative activity against drug-resistant human U373 cells after 48 to 96 hrs by MTT assay; format: functional, U-373MG ATCC; details: U373 MG
In short: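 Culture was RPMI with 10% heat-inactivated FBS plus glutamine and antibiotics for U373 cells. Compound exposure was 0.001–100 µM for 48–96 h, with 0.1% DMSO and 1 µM phenyl arsine oxide as controls. The MTT assay gave the average concentration cutting viability by 50%; replicate numbers varied.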

[11] = Antiproliferative activity against drug-sensitive human Hs683 cells after 48 to 96 hrs by MTT assay; format: functional; details: Hs 683; in short: as §3
[12] = Antiproliferative activity against drug-resistant human U251 cells after 48 to 96 hrs by MTT assay; format: functional; details: U-251
In short: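 U251 cells were kept in 10% MEM with glutamine, gentamicin and penicillin-streptomycin at 37 °C and 5% CO2. After seeding they were grown 24–72 h and then given compounds at 0.001–100 µM (from 100 or 50 mM DMSO stocks) for 48–96 h. Viability was read by MTT. Vehicle control was 0.1% DMSO; 1 µM phenyl arsine oxide served as positive control. The result is the average 50%-viability-reducing concentration.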

HeLa S3 = assay: Inhibition of translation in human HeLaS3 assessed as induction of intact polysomes at 50 uM after 1 hr by UV-based […] method; format: functional
In short: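 HeLa S3 cells were exposed to 50 µM compound for 1 h, then analysed by polysome profiling against a DMSO-treated control profile.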

[13] = Antiproliferative activity against patient-derived TMZ-sensitive GBM 090909 cells after 48 to 96 hrs by MTT assay; format: functional; details: Homo sapiens
In short: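 Primary GBM neurosphere cultures came from resected patient tumour. Tissue was minced, dissociated with 100 U/mL collagenase in neurobasal medium for 30 min at 37 °C, filtered through 70 µm, spun at 200 × g for 5 min, and grown in ultra-low attachment wells in neurobasal medium with B27. Compounds were applied at 0.001–100 µM for 48–96 h. MTT gave the average 50%-viability concentration.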

[14] = Antiproliferative activity against patient-derived TMZ-resistant GBM 031810 cells over-expressing MGMT after 48 to 96 hrs by MTT assay; format: functional; details: Homo sapiens
[15] = Antiproliferative activity against drug-resistant human A549 cells after 48 to 96 hrs by MTT assay; format: functional
In short: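 A549 cells grown in RPMI with 10% heat-inactivated FBS, 4 mM glutamine and antibiotics at 37 °C under 5% CO2. Compounds came from 100 or 50 mM DMSO stocks and were tested at 0.001–100 µM for 48–96 h. Read-out was MTT. The value is the mean concentration giving 50% viability loss, with varied replicate numbers. Controls were 0.1% DMSO (negative) and 1 µM phenyl arsine oxide (positive).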

NCI-H1993 = assay: Potentiation of paclitaxel-induced cytotoxicity against patient-derived paclitaxel-sensitive NCI-H1993 cells assessed as reduction in cell viability up to 100 uM after 96 hrs by Celltiter-Glo luminescent assay; format: functional, cell-based; details: Homo sapiens
In short: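 NCI-H1993 cells were seeded at 4×10^3 per well and grown 24 h. […] Viability was read by CellTiter-Glo luminescence. Predicted additivity was calculated by Bliss independence, Exy = Ex + Ey − ExEy.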

SMILES | GI50 [1] | GI50 [2] | further results
O=C1C=C[C@]23CC[N@](Cc4cccc(OCc5ccccc5)c42)[C@H]3C1 | 11 µM | 7 µM | 
O=C1C=C[C@]23CC[N@](Cc4ccsc42)[C@H]3C1 | 12 µM | 8 µM | 
O=C1C=C[C@]23CC[N@](Cc4cc(OCc5ccccc5)ccc42)[C@H]3C1 | 14 µM | 8 µM | 
CC(=O)O[C@H]1C(=O)[C@@]2(C)[C@H]([C@H](OC(=O)c3ccccc3)[C@]3(O)C[C@H](OC(=O)[C@H](O)[C@@H](NC(=O)c4ccccc4)c4ccccc4)C(C)=C1C3(C)C)[C@]1(OC(C)=O)CO[C@@H]1C[C@@H]2O [PACLITAXEL] |  |  | inhibition (INH) [3]: 50%; GI50 [4]: 0.004 µM; GI50 [5]: 10 µM; RatioGI50 (MES-SA): >1000; GI50 [6]: 2.4 µM; GI50 [7]: 0.007 µM
CC[C@]1(O)C[C@@H]2CN(CCc3c([nH]c4ccccc34)[C@@](C(=O)OC)(c3cc4c(cc3OC)N(C)[C@H]3[C@@](O)(C(=O)OC)[C@H](OC(C)=O)[C@]5(CC)C=CCN6CC[C@]43[C@@H]65)C2)C1 [VINBLASTINE] |  |  | RatioGI50 (MES-SA): >1000
COc1cc([C@@H]2c3cc4c(cc3[C@H](O)[C@H]3COC(=O)[C@H]23)OCO4)cc(OC)c1OC [PODOFILOX] |  |  | inhibition (INH) [3]: 50%
O=C1C=CC2(C=C1)CCN(C(=O)C(F)(F)F)Cc1c2ccc2c1OCO2 | > 100 µM | > 100 µM | 
COc1cc2c(cc1OC)[C@@]13C=CC(=O)C[C@@H]1[N@](CC3)C2 | > 100 µM | 64 µM | 
O=C1C=CC2(C=C1)CCN(C(=O)C(F)(F)F)Cc1cc3c(cc12)OCCO3 | 34 µM | 21 µM | 
COc1cc2c(cc1OCc1ccccc1)C1(C=CC(=O)C=C1)CCN(C(=O)C(F)(F)F)C2 | 34 µM | 34 µM | 
O[C@H]1C=C[C@@]23c4cc5c(cc4CN(C[C@@H]2O)[C@H]3C1)OCO5 |  |  | GI50 [8]: 38 µM; GI50 [9]: 99 µM; GI50 [10]: 53 µM; GI50 [11]: 27 µM; GI50 [12]: 41 µM
O=C1C=CC2(C=C1)CCN(C(=O)C(F)(F)F)Cc1cc3c(cc12)OCO3 | 30 µM | 24 µM | 
CO[C@@H]1C=C[C@@]23c4cc5c(cc4CN(C[C@@H]2O)[C@H]3C1)OCO5 |  |  | inhibition (HeLa S3): Active
Cn1nnc2c(C(N)=O)ncn2c1=O [TEMOZOLOMIDE] |  |  | GI50 [13]: 50 µM; GI50 [14]: > 1000 µM
O=C1C=CC2(C=C1)CCN(C(=O)C(F)(F)F)Cc1cc(OCc3ccccc3)c(OCc3ccccc3)cc12 | 25 µM | 17 µM | 
COc1cc2c(cc1OCc1ccccc1)C[N@@]1CC[C@@]23C=CC(=O)C[C@H]13 | 15 µM | 12 µM | 
O[C@H]1[C@H]2c3cc4c(cc3CN3CCC(=C[C@@H]1O)[C@H]23)OCO4 |  |  | inhibition (HeLa S3): Active

SMILES | GI50 [1] | GI50 [2] | further results
COc1cc2c(cc1OC(=O)c1ccccc1)C[N@@]1CC[C@@]23C=CC(=O)C[C@H]13 | 45 µM | 35 µM | 
COc1cc2c(cc1O)C[N@@]1CC[C@@]23C=C/C(=N/O)C[C@H]13 | > 100 µM | > 100 µM | 
O=C1C=C[C@]23CC[N@](Cc4cc(OCc5ccccc5)c(OCc5ccccc5)cc42)[C@H]3C1 | 4 µM | 3 µM | GI50 [15]: 4 µM; GI50 [8]: 5 µM; GI50 [9]: 7 µM; GI50 [5]: 7 µM; GI50 [10]: 7 µM; GI50 [11]: 6 µM; GI50 [12]: 5 µM; GI50 [7]: 2 µM
O=C1C=CC2(C=C1)CCN(C(=O)C(F)(F)F)Cc1c2sc2ccccc12 | 7 µM | 10 µM | GI50 [8]: 6 µM; GI50 [9]: 15 µM; GI50 [4]: 12 µM; GI50 [5]: 5 µM; GI50 [10]: 7 µM; Activity (NCI-H1993): Active; GI50 [11]: 5 µM; GI50 [6]: 50 µM; GI50 [13]: 7 µM; GI50 [14]: 8 µM; GI50 [12]: 4 µM; GI50 [7]: 5 µM
O=C1C=C[C@]23CC[N@](Cc4cc5c(cc42)OCO5)[C@H]3C1 | 24 µM | 25 µM | 
O=C1C=CC2(C=C1)CCN(C(=O)C(F)(F)F)Cc1cccc(OCc3ccccc3)c12 | 14 µM | 11 µM | 
COc1cc2c(cc1O)CN(C(=O)C(F)(F)F)CCC21C=CC(=O)C=C1 | > 100 µM | > 100 µM | 
COc1cc2c(cc1OCc1ccccc1)[C@@]13C=CC(=O)C[C@@H]1[N@](CC3)C2 | 17 µM | 17 µM | 
COc1cc2c(cc1OC(C)=O)C[N@@]1CC[C@@]23C=CC(=O)C[C@H]13 | > 100 µM | > 100 µM | 
O=C1C=C[C@]23CC[N@](Cc4cc5c(cc42)OCCO5)[C@H]3C1 | 19 µM | 13 µM | 
COc1cc2c(cc1O)C[N@@]1CC[C@@]23C=CC(=O)C[C@H]13 | > 100 µM | > 100 µM | 
C#CCCCC(=O)Oc1cc2c(cc1OC)[C@@]13C=CC(=O)C[C@@H]1[N@](CC3)C2 | 53 µM | 43 µM | 
O=C1C=CC2(C=C1)CCN(C(=O)C(F)(F)F)Cc1cc(OCc3ccccc3)ccc12 | 40 µM | 16 µM | 
COc1cc2c(cc1OC)C1(C=CC(=O)C=C1)CCN(C(=O)C(F)(F)F)C2 | > 100 µM | 83 µM | 
COc1cc2c(cc1OCc1ccccc1)CN(C(=O)C(F)(F)F)CCC21C=CC(=O)C=C1 | 48 µM | 38 µM | 
O=C1C=C[C@]23CC[N@](Cc4c2ccc2c4OCO2)[C@H]3C1 | 73 µM | 61 µM | 
O=C1C=C[C@]23CC[N@](Cc4cscc42)[C@H]3C1 | 44 µM | 25 µM | 
